Reference: article PMC11017284 (Asian Journal of Pharmaceutical Sciences, 2024)

Test system: Caco-2 cells
Assay: Caco-2 cellular uptake study
Format: in vitro ADME, human
Conditions: verapamil 50 µg/ml, 1 or 3 h
Summary of the method: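 Caco-2 cells (DMEM, 20% FBS, 37 °C, 5% CO2) seeded at 5 × 10⁴/well and grown 24 h. Test compound as SNEDDS or solution (equivalent CTX 5 µg/ml) given with verapamil 50 µg/ml, 1 or 3 h at 37 °C. Washed three times with ice-cold PBS, sonicated in water (100 W), lysed, spun 13,000 rpm 10 min. CTX by HPLC; handling matched the no-inhibitor uptake arm.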

- Change of Caco-2 uptake after adding P-gp inhibitor: no significant difference
SMILES: CO[C@H]1C(=O)[C@]2(C)[C@@H](OC)C[C@H]3OC[C@@]3(OC(C)=O)[C@H]2[C@H](OC(=O)c2ccccc2)[C@]2(O)C[C@H](OC(=O)[C@H](O)[C@@H](NC(=O)OC(C)(C)C)c3ccccc3)C(C)=C1C2(C)C [CTX, cabazitaxel]
